Assay results gathered from unrelated publications.
Lines come from different studies, so protocols differ. In brackets after ≈: the same amount, converted by molar mass.

SMILES	tested on	assay	test system	setting	quantity	result
Cc1cccc(-n2ncc(Cl)c(Cl)c2=O)c1	HCC827	cell growth or viability, resazurin		96 h	IC50	0.09 µM
OC(Cn1cncn1)(Cn1cncn1)c1ccc(F)cc1F	Cryptococcus neoformans	microbial growth, broth dilution			MIC	3.12 µg/mL (≈ 10.2 µM)
O=C1CCc2ccc(O)c(c2)Oc2ccc(cc2)[C@H]2O[C@@H]2CO1		tubulin polymerisation, inhibitor			IC50	> 40 µM
Cc1cc(N(CCO)CCO)ccc1C=O	CAKI-1	cell growth or viability			IC50	> 10 µg/mL
O=[N+]([O-])c1ccc(C2=[N+]([O-])c3ccccc3N3CCN=C23)cc1	Clostridium perfringens	microbial growth			MIC50	≤ 0.06 µg/mL
O=C1CCc2ccc(O)c(c2)Oc2ccc(cc2)/C=C\CO1		tubulin polymerisation, inhibitor			IC50	> 40 µM
O=C(CCCCCCCCCCOc1ccccc1)NP(=O)(O)O	Bacillus subtilis	microbial growth	ATCC23857		MIC	> 200 µg/mL
COc1ccc(/C=C\c2cc(OC)c(OC)c(OC)c2)cc1		tubulin polymerisation, inhibitor, absorbance			IC50	1.1 µM
CN[C@@H]1[C@H](O)[C@H](NC)[C@H]2O[C@@]3(O)C(=O)C[C@@H](C)O[C@H]3O[C@@H]2[C@H]1O	Proteus vulgaris	microbial growth, broth dilution	ATCC33420		MIC	50 µg/mL (≈ 150 µM)
CN1C[C@H](C(=O)N[C@]2(C)O[C@@]3(O)[C@@H]4CCCN4C(=O)[C@H](Cc4ccccc4)N3C2=O)C=C2c3cccc4[nH]cc(c34)C[C@H]21	WI-38	cell growth or viability, MTT		72 h	EC50	57 µM
CCCCCCCC(=O)NP(=O)(O)O	Bacillus subtilis	microbial growth	ATCC23857		MIC	> 200 µg/mL
N.N.[Cl][Pt][Cl]	HCC827	cell growth or viability, MTT		72 h	IC50	6 µM
Cc1ncc([N+](=O)[O-])n1CCO	Clostridium perfringens	microbial growth			MIC50	0.5 µg/mL (≈ 2.92 µM)
